Drawing on ChEMBL document CHEMBL4219216, “2-Aminoquinazolin-4(3H)-one based plasmepsin inhibitors with improved hydrophilicity and selectivity” (Bioorg Med Chem, 2018), this text covers IC50 and solubility for 17 compounds.

≈ marks a conversion by molar mass, not a printed value.

One data set concerns the target Plasmepsin 4 (Plasmodium falciparum, UniProt Q17SB2). As to the kind of experiment: Inhibition of Plasmodium falciparum plasmepsin 4 using DABCYL-Glu-Arg-Nle-Phe-Leu-Ser-Phe-Pro-EDANS as substrate preincubated for 30 mins followed by substrate addition measured every 1 min within 8 to 15 mins by FRET assay. An outline of the steps: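 Plm IV in 0.1 M NaOAc pH 4.5 with 10% glycerol; compounds tested at 0.01–100 μM, preincubated with enzyme 30 min at 37 °C. […] Fluorescence (Ex 336/Em 490 nm) read at 37 °C; rate taken from the linear interval. Triplicate; IC50 fitted from rates; pepstatin A control.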

The nature of data set [1]: Solubility of the compound in Tris-buffer at pH 7.4 after 16 hrs by HPLC method. The data set is classed as physicochemical. Particulars: for solubility at 16 h: Tris buffer, pH 7.4. A digest of the protocol:
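A DMSO stock (≈10 mg/mL) was diluted 10 µL into 2 mL of 0.05 M TRIS pH 7.4 (0.5% DMSO final) and shaken 16 h at 25 °C. After filtering off the precipitate, the solution was quantified by reversed-phase HPLC (UV 210 or 254 nm) against a methanol-diluted ≈0.05 mg/mL standard. Working range ≈0.005-0.05 mg/mL.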

The next data set concerns the target Plasmepsin II (Plasmodium falciparum, UniProt P46925). As to the kind of experiment: Inhibition of Plasmodium falciparum plasmepsin-2 using DABCYL-Glu-Arg-Nle-Phe-Leu-Ser-Phe-Pro-EDANS as substrate preincubated for 30 mins followed by substrate addition measured every 1 min within 8 to 15 mins by FRET assay. A digest of the protocol: (§1)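 Test compounds at 0.01-100 μM preincubated with enzyme in 0.1 M NaOAc pH 4.5, 10% glycerol, for 30 min at 37 °C. […] Fluorescence (Ex 336, Em 490 nm) read at 37 °C. Rate taken from the linear interval only. Triplicate experiments, IC50 from dose-response fit.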

The target of another data set is Plasmepsin I (Plasmodium falciparum, UniProt P39898). As to the kind of experiment: Inhibition of Plasmodium falciparum plasmepsin-1 using DABCYL-Glu-Arg-Nle-Phe-Leu-Ser-Phe-Pro-EDANS as substrate preincubated for 30 mins followed by substrate addition measured every 1 min within 8 to 15 mins by FRET assay. A digest of the protocol:
as §1

For the next data set, the target named is Cathepsin D (Homo sapiens, UniProt P07339). As to the kind of experiment: Inhibition of human cathepsin D using DABCYL-Glu-Arg-Nle-Phe-Leu-Ser-Phe-Pro-EDANS as substrate preincubated for 30 mins followed by substrate addition measured every 1 min within 8 to 15 mins by FRET assay.
Data set [2] concerns the target Plasmepsin I (Plasmodium falciparum) (UniProt P39898). As to the kind of experiment: Inhibition of Plasmodium falciparum plasmepsin-1 using DABCYL-Glu-Arg-Nle-Phe-Leu-Ser-Phe-Pro-EDANS as substrate preincubated for 30 mins followed by substrate addition measured every 1 min within 8 to 15 mins by FRET assay.

Plasmepsin I, sequence (P39898 whole entry): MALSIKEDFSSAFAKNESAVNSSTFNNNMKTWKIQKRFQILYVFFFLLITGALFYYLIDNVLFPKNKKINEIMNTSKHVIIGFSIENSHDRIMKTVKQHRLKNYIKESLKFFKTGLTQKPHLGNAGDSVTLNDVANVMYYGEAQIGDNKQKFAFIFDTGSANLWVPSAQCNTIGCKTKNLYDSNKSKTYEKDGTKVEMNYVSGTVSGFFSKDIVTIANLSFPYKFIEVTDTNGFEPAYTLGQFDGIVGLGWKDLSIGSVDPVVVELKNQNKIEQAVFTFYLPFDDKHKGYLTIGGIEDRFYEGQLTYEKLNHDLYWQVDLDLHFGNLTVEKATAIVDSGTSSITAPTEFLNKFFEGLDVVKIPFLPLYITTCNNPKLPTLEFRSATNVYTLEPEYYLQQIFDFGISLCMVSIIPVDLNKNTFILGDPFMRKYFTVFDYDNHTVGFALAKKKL
Cathepsin D, sequence (P07339 65-162 limits assumed): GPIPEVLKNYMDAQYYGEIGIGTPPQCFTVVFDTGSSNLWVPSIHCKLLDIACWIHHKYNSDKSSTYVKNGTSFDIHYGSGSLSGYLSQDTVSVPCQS
Cathepsin D, sequence (P07339 169-412 limits assumed): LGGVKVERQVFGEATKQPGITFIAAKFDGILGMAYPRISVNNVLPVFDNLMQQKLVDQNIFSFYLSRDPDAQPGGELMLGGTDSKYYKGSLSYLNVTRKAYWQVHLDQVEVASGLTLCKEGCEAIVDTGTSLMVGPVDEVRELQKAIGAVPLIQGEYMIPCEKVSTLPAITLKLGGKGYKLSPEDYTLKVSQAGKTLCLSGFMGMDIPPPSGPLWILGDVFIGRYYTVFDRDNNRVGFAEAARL
Plasmepsin II, sequence (P46925 whole entry): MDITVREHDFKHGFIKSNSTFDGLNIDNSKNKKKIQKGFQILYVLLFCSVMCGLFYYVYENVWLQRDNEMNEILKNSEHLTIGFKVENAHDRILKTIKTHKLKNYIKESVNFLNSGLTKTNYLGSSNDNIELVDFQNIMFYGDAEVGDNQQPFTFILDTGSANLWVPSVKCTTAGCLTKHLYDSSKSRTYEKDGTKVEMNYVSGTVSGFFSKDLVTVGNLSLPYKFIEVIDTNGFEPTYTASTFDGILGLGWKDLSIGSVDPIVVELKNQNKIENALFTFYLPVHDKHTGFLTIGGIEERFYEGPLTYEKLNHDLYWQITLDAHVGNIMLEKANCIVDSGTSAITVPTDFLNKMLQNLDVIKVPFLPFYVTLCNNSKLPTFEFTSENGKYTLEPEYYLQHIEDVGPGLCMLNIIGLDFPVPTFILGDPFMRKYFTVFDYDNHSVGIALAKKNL
Plasmepsin 4, sequence (Q17SB2 whole entry): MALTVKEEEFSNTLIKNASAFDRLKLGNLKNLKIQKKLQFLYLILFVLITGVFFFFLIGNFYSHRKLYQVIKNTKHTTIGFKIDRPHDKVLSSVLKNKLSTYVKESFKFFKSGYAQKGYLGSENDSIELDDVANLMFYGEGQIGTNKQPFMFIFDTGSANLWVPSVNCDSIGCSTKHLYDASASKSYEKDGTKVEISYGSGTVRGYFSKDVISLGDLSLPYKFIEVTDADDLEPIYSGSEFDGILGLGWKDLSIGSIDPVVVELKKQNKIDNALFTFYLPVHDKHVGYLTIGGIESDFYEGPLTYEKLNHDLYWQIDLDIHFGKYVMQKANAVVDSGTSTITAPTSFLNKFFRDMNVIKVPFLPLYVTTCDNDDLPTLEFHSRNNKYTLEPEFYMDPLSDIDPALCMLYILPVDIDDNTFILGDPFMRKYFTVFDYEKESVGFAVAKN
Plasmepsin I (Plasmodium falciparum), sequence (P39898 whole entry, looked up): as the sequence (P39898 whole entry) above

On to `Nc1nc2cc(-c3ccc(CCCc4ccccc4)cc3)ccc2c(=O)n1C[C@@H]1CC[C@H](c2ccccc2)O1`, for which the IC50 (commonly the midpoint of a concentration-inhibition curve) against Plasmepsin 4 amounted to 130 nM. Besides, the solubility (in general, the concentration that dissolves in the medium under given conditions) at 16 h in data set [1] was less than 0.01 µg/mL.

For the compound `CCCCCc1ccc(-c2ccc3c(=O)n(C[C@@H]4CC[C@H](c5ccccc5)O4)c(N)nc3c2)cc1`, on Plasmepsin 4, half-maximal inhibition (IC50) was put at 100 nM. Besides, the solubility at 16 h in data set [1] was less than 0.01 µg/mL.

As to `Nc1nc2cc(-c3ccccc3)cc(-c3ccc(C(=O)O)cc3)c2c(=O)n1C[C@@H]1CC[C@H](c2ccccc2)O1`, the IC50 is 280 nM on Plasmepsin II, 600 nM at Plasmepsin I, 500 nM at Plasmepsin 4 and 20000 nM on Cathepsin D.

Take `Nc1nc2cc(-c3ccccc3)cc(-c3ccc(C(=O)O)cc3)c2c(=O)n1CC1CCCO1` (racemic): the half-maximal inhibitory concentration (IC50) against Plasmepsin II was determined as 330 nM; on Plasmepsin I, 3500 nM; against Plasmepsin 4 it was 1400 nM; against Cathepsin D, 100000 nM.

As for `CCCCCCCCc1cc(CCC(=O)O)c2c(=O)n(CC3CCCO3)c(N)nc2c1` (racemic), the IC50 is 22 nM against Plasmepsin II, 20 nM against Plasmepsin I, 110 nM against Plasmepsin 4 and 430 nM against Cathepsin D.

Take `Nc1nc2cc(-c3ccc(CCCc4ccccc4)cc3)ccc2c(=O)n1CC1CCCO1` (racemic): the IC50 against Plasmepsin II was 700 nM; at Plasmepsin I, 1300 nM; against Plasmepsin 4, 100 nM; at Cathepsin D, greater than 100000 nM.

`CCCCCc1ccc(-c2cc(CCC(=O)O)c3c(=O)n(CC4CCCO4)c(N)nc3c2)cc1` (racemic): the half-maximal inhibitory concentration (IC50) against Plasmepsin II worked out at 27 nM; at Plasmepsin I it was 50 nM; at Plasmepsin 4 it was 42 nM; against Cathepsin D, 21000 nM. The same compound returned a solubility at 16 h in data set [1] of 0.1 µg/mL (≈ 0.216 µM).

As to `CCCCCc1ccc(-c2cc(-c3ccc(C(=O)O)cc3)c3c(=O)n(CC4CCCO4)c(N)nc3c2)cc1` (racemic), the IC50 was found to be 23 nM at Plasmepsin II, 2400 nM at Plasmepsin I, 45 nM against Plasmepsin 4 and 29000 nM on Cathepsin D. This compound also gave a solubility at 16 h in data set [1] of 0.03 µg/mL (≈ 0.0586 µM).

For `Nc1nc2cc(-c3ccccc3)cc(-c3cccnc3)c2c(=O)n1CC1CCCO1` (racemic), the IC50 against Plasmepsin II was found to be 480 nM; on Plasmepsin I, 3000 nM; against Plasmepsin 4, 1500 nM; on Cathepsin D it was 71000 nM.

As to `Nc1nc2cc(-c3ccc(CCCc4ccccc4)cc3)cc(CCC(=O)O)c2c(=O)n1CC1CCCO1` (racemic), the IC50 at Plasmepsin II was 80 nM; on Plasmepsin I it was 740 nM; at Plasmepsin 4 it was 30 nM; on Cathepsin D it was 13000 nM. In data set [1] (buffer, pH 7.4, 16 h), this compound yielded a solubility of 0.01 µg/mL (≈ 0.0195 µM).

Take `Nc1nc2cc(-c3ccccc3)cc(-c3ccncc3)c2c(=O)n1CC1CCCO1` (racemic): the half-inhibitory concentration (IC50) against Plasmepsin II was 1000 nM; on Plasmepsin I, 5000 nM; against Plasmepsin 4 it was 2400 nM; against Cathepsin D it was greater than 100000 nM.

Turning to `CCCCCc1ccc(-c2ccc3c(=O)n(CC4CCCO4)c(N)nc3c2)cc1` (racemic), the IC50 against Plasmepsin II worked out at 75 nM; against Plasmepsin I it was 700 nM; at Plasmepsin 4, 92 nM; at Cathepsin D, 3200 nM.

Turning to `Nc1cccc(-c2cc(-c3ccccc3)cc3nc(N)n(CC4CCCO4)c(=O)c23)c1` (racemic), the IC50 came out at 820 nM on Plasmepsin II, 2000 nM against Plasmepsin I, 1000 nM on Plasmepsin 4 and 93000 nM against Cathepsin D.

As for `Nc1nc2cc(-c3ccccc3)cc(-c3cccc(C(=O)O)c3)c2c(=O)n1CC1CCCO1` (racemic), the IC50 was 500 nM at Plasmepsin II, 1000 nM on Plasmepsin I, 1500 nM against Plasmepsin 4 and 98000 nM on Cathepsin D.

For `NC(=O)c1ccc(-c2cc(-c3ccccc3)cc3nc(N)n(CC4CCCO4)c(=O)c23)cc1` (racemic), the half-maximal inhibitory concentration (IC50) on Plasmepsin II was 600 nM; against Plasmepsin I, 3400 nM; at Plasmepsin 4, 2500 nM; on Cathepsin D, greater than 100000 nM.

For `CC(C)CC(=O)N[C@H](C(=O)N[C@H](C(=O)N[C@@H](CC(C)C)[C@@H](O)CC(=O)N[C@@H](C)C(=O)N[C@@H](CC(C)C)[C@@H](O)CC(=O)O)C(C)C)C(C)C` [PEPSTATIN], the values for the IC50 (on Plasmepsin I; against Plasmepsin 4; in data set [2]) were 0.42 nM, 0.3 nM and 0.42 nM, respectively.

Compound `Oc1ccc(/C=C/c2cc(O)cc(O)c2)cc1` [RESVERATROL] had an IC50 at Cathepsin D of 138000 nM.
